Results as given in ChEMBL document CHEMBL1153899, “Discovery of benzothiazole derivatives as efficacious and enterocyte-specific MTP inhibitors” (Bioorg Med Chem Lett, 2009).
Calls of active or inactive are those of the source. No cut-off for these calls is given here.

What was measured:
Mus musculus [1] = assay: Toxicity in 28-day diet-induced obesity C57BL/6 mouse model assessed as liver alkaline phosphatase level at 1 to 3 mg/kg, po daily for 4 weeks; format: organism-based; parameters: dose 1-3 mg/kg, route oral; conditions: in vivo, 672 h
Outline: (§1)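 C57BL/6 male mice kept on high fat diet 4 weeks before study (body weight about 40 g) and throughout; n = 10, dosed orally once daily for 4 weeks at 1 or 3 mg/kg, vehicle 5% PEG400, 0.25% Tween 80, 94.25% H2O; liver weight and ALT, AST, alkaline phosphatase assessed after 4 weeks.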

[2] = Oral bioavailability in Sprague-Dawley rat at 3 mg/kg; format: ADME, organism-based; conditions: in vivo
Outline: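 Rats dosed orally at 3 mg/kg; Cmax, Tmax, oral half-life and AUC determined from plasma, and oral bioavailability (%F) calculated against the 1 mg/kg IV bolus.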

[3] = Cmax in Sprague-Dawley rat liver at 30 mg/kg, po; format: ADME, organism-based; parameters: dose 30 mg/kg, route oral
Outline: (§2)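 Dose-proportionality PK in Sprague–Dawley rats (n = 3) given single oral doses of 3, 10, 30 or 100 mg/kg. Liver and plasma were sampled at 0.5, 1, 2, 4 and 8 h and assayed for drug concentration to derive Cmax, AUC(0–∞) and T1/2.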

Mus musculus [4] = assay: Decrease in total food intake in 3-day high fat diet fed C57BL/6 mouse at 3 mg/kg, po daily for 3 days; format: functional; parameters: scale not given: the % may be the effect or the level left
Outline: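 Lean C57BL/6 mice were given high-fat diet for 1 week, then dosed orally once daily in the evening for 3 days. Food intake and body weight were recorded daily. At the end a morning dose was given, and blood was drawn at 30 min, 2 h and 6 h for plasma triglycerides.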

[5] = Volume of distribution in Sprague-Dawley rat at 1 mg/kg, iv; format: ADME, organism-based; parameters: dose 1 mg/kg, route intravenous; conditions: in vivo
Outline: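 Rats given IV bolus at 1 mg/kg; clearance, half-life and volume of distribution derived from plasma drug concentrations.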

Mus musculus [6] = assay: Decrease in body weight in […] at 3 mg/kg, po daily for 3 days; format: functional, C57BL/6; parameters: scale not given: the % may be the effect or the level left
[7] = Cmax in Sprague-Dawley rat plasma at 3 mg/kg, po; format: ADME, organism-based; parameters: dose 3 mg/kg, route oral; outline: as §2
[8] = Cmax in Sprague-Dawley rat liver at 10 mg/kg, po; format: ADME, organism-based; parameters: dose 10 mg/kg, route oral; outline: as §2
[9] = AUC (0 to infinity) in Sprague-Dawley rat liver at 30 mg/kg, po; format: ADME, organism-based; parameters: dose 30 mg/kg, route oral, time infinity; outline: as §2
[10] = Half life in Sprague-Dawley rat plasma at 30 mg/kg, po; format: ADME, organism-based; parameters: dose 30 mg/kg, route oral; outline: as §2
[11] = AUC (0 to infinity) in Sprague-Dawley rat plasma at 3 mg/kg, po; format: ADME, organism-based; parameters: time infinity, dose 3 mg/kg, route oral; outline: as §2
[12] = Cmax in Sprague-Dawley rat plasma at 100 mg/kg, po; format: ADME, organism-based; parameters: dose 100 mg/kg, route oral; outline: as §2
Mus musculus [13] = assay: Decrease in body weight in […] at 10 mg/kg, po daily for 3 days; format: functional, C57BL/6; parameters: scale not given: the % may be the effect or the level left
Mus musculus [14] = assay: Decrease in total food intake in 28-day diet-induced obesity C57BL/6 mouse model at 1 to 3 mg/kg, po daily for 4 weeks measured on day 4
Mus musculus [15] = assay: Toxicity in 28-day diet-induced obesity C57BL/6 mouse model assessed as liver aspartate aminotransferase level at 1 to 3 mg/kg, po daily for 4 weeks; format: organism-based; parameters: dose 1-3 mg/kg, route oral; conditions: in vivo, 672 h; outline: as §1
[16] = Half life in Sprague-Dawley rat liver at 30 mg/kg, po; format: ADME, organism-based; parameters: dose 30 mg/kg, route oral; outline: as §2
Mus musculus [17] = assay: Decrease in total food intake in 28-day diet-induced obesity C57BL/6 mouse model at 3 mg/kg, po daily for 4 weeks measured on day 21; format: functional; parameters: scale not given: the % may be the effect or the level left
Outline: (§3)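 C57BL/6 male mice were fed high-fat diet for 4 weeks beforehand to about 40 g and kept on it throughout. Groups of n = 10 were dosed po once daily for 4 weeks at 1 or 3 mg/kg, or vehicle (5% PEG400, 0.25% Tween 80, 94.25% H2O). Food was weighed and replaced with pre-weighed food 3 times weekly. Fed plasma glucose was taken at 2 weeks and insulin at 4 weeks.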

[18] = Half life in Sprague-Dawley rat plasma at 10 mg/kg, po; format: ADME, organism-based; parameters: dose 10 mg/kg, route oral; outline: as §2
Mus musculus [19] = assay: Toxicity in 28-day diet-induced obesity C57BL/6 mouse model assessed as liver alanine aminotransferase level at 1 to 3 mg/kg, po daily for 4 weeks; format: organism-based; parameters: dose 1-3 mg/kg, route oral; conditions: in vivo, 672 h; outline: as §1
Mus musculus [20] = assay: Decrease in body weight in 28-day diet-induced obesity C57BL/6 mouse model at 3 mg/kg, po daily for 4 weeks; format: functional; parameters: scale not given: the % may be the effect or the level left; outline: as §3
[21] = Clearance in Sprague-Dawley rat at 1 mg/kg, iv; format: ADME, organism-based; parameters: dose 1 mg/kg, route intravenous; conditions: in vivo
[22] = Half life in Sprague-Dawley rat plasma at 3 mg/kg, po; format: ADME, organism-based; parameters: dose 3 mg/kg, route oral; outline: as §2
[23] = AUC (0 to infinity) in Sprague-Dawley rat liver at 10 mg/kg, po; format: ADME, organism-based; parameters: time infinity, dose 10 mg/kg, route oral; outline: as §2
Mus musculus [24] = assay: Decrease in total food intake in 28-day diet-induced obesity C57BL/6 mouse model at 1 mg/kg, po daily for 4 weeks measured on day 21; format: functional; parameters: scale not given: the % may be the effect or the level left; outline: as §3
[25] = AUC (0 to infinity) in Sprague-Dawley rat liver at 3 mg/kg, po; format: ADME, organism-based; parameters: time infinity, dose 3 mg/kg, route oral; outline: as §2
[26] = AUC (0 to infinity) in Sprague-Dawley rat liver at 100 mg/kg, po; format: ADME, organism-based; parameters: time infinity, dose 100 mg/kg, route oral; outline: as §2
[27] = AUC (0 to infinity) in Sprague-Dawley rat at 3 mg/kg, po; format: ADME, organism-based; parameters: dose 3 mg/kg, route oral, time infinity; conditions: plasma
Mus musculus [28] = assay: Decrease in plasma glucose level in 28-day diet-induced obesity C57BL/6 mouse model at 1 to 3 mg/kg, po daily for 4 weeks measured on week 2; format: functional, organism-based; outline: as §3
Mus musculus [29] = assay: Toxicity in 28-day diet-induced obesity C57BL/6 mouse model assessed as increase in liver weight at 1 to 3 mg/kg, po daily for 4 weeks; format: organism-based; parameters: dose 1-3 mg/kg, route oral; conditions: in vivo, 672 h; outline: as §1

bioavailability [2]: 1.29% | Cmax [3]: 73.1 µg/kg | Vd [5]: 2.99 L/kg | Cmax [7]: 35 ng/mL | Cmax [8]: 90.1 µg/kg | AUC(0-inf) [9]: 3030 ng·h/mL | half-life [10]: 10.4 h | AUC(0-inf) [11]: 109 ng·h/mL | Cmax [12]: 69.5 ng/mL | half-life [16]: 23.7 h | half-life [18]: 7.91 h | clearance [21]: 17.2 mL/min/kg | half-life [22]: 2.42 h | AUC(0-inf) [23]: 2640 ng·h/mL | AUC(0-inf) [25]: 1220 ng·h/mL | AUC(0-inf) [26]: 1780 ng·h/mL | AUC(0-inf) [27]: 40.8 ng·h/mL
SMILES: CC(C)c1ccc(-c2ccccc2C(=O)Nc2ccc3nc(C(=O)N[C@H](C(=O)N(C)Cc4ccc(F)cc4)c4ccccc4)sc3c2)cc1
Activity (Mus musculus [1]): Non-toxic | Activity (Mus musculus [4]): 14% | Activity (Mus musculus [6]): 3% | Activity (Mus musculus [13]): 4% | Activity (Mus musculus [14]): Active | Activity (Mus musculus [15]): Non-toxic | Activity (Mus musculus [17]): 12% | Activity (Mus musculus [19]): Non-toxic | Activity (Mus musculus [20]): 3% | Activity (Mus musculus [24]): 9% | Activity (Mus musculus [28]): Active | Activity (Mus musculus [29]): Non-toxic
